Six molecules from ChEMBL document CHEMBL2010734, “A thiopyranchromenone and other chromone derivatives from an Endolichenic fungus, Preussia africana” (J Nat Prod, 2012) can be followed below.

Holding throughout (assay type): functional, cell-based
Assay [1] deals with A549. Nature of the assay: Cytotoxicity against human A549 cells at 20 ug/ml after 48 hrs by MTS assay. The procedure, abridged:
(§1)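 Cells seeded at (2−5) × 10^3 per well depending on growth rate, attached overnight, then medium replaced with medium containing test compound (serial dilutions from 100 mM DMSO stock) or 0.1% DMSO vehicle; cisplatin as positive control. Incubated 48 h at 37 °C, humidified 5% CO2. MTS added, 90 min at 37 °C in the dark, proliferation read. Triplicate.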
Background: Tetrazolium dyes change colour on reduction, which living cells bring about.

Assay [2] has as its system MCF7. Kind of assay: Cytotoxicity against human MCF7 cells at 20 ug/ml after 48 hrs by MTS assay. The procedure, abridged:
as §1

In assay [3] the test system is HeLa. Kind of assay: Cytotoxicity against human HeLa cells at 20 ug/ml after 48 hrs by MTS assay. The method, boiled down:
as §1

Assay [4] relates to HCT-116. Kind of assay: Cytotoxicity against human HCT116 cells at 20 ug/ml after 48 hrs by MTS assay. The procedure, abridged:
as §1

For assay [5], the system named is A549. Nature of the assay: Cytotoxicity against human A549 cells after 48 hrs by MTS assay. The conditions noted are these: A549, 48 h. The method, boiled down:
(§2)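 MTS assay in triplicate. Cells seeded at (2−5) × 10³ per well, with the number set by growth rate, and allowed to attach overnight. Medium then replaced with medium containing 0.1% DMSO or serial dilutions of compounds made from 100 mM DMSO stocks. Cisplatin served as positive control. Incubation 48 h at 37 °C in humidified 5% CO2. MTS added, then 90 min at 37 °C in the dark. IC50 derived.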

The subject of assay [6] is HeLa. Nature of the assay: Cytotoxicity against human HeLa cells after 48 hrs by MTS assay. The method, boiled down:
as §2

Assay [7] concerns HCT-116. Kind of assay: Cytotoxicity against human HCT116 cells after 48 hrs by MTS assay. Conditions: HCT-116, 48 h. The procedure, abridged:
as §2

The test system of assay [8] is MCF7. Kind of assay: Cytotoxicity against human MCF7 cells after 48 hrs by MTS assay. The conditions noted are these: MCF7, 48 h. The procedure, abridged: as §1

One may read the IC50 as the midpoint of a concentration-inhibition curve. Read a high IC50 as a need for much substance.

The structures appear in SMILES notation. Activity calls are given as the source filed them. The rule behind the calls is not given here.

With `COC(=O)[C@H]1c2c(oc3cccc(O)c3c2=O)C[C@](C)(O)[C@H]1O`, the outcome in assay [1], in assay [2], in assay [3] and in assay [4] was inactive.
`COC(=O)[C@@]1(O)c2c(oc3cccc(O)c3c2=O)S[C@@H](C)[C@H]1O` [PREUSSOCHROMONE A]: the IC50 in assay [5] was determined as 8.34 µM; in assay [6], 25.5 µM; in assay [7], 25.9 µM.
Turning to `COC(=O)[C@]1(O)[C@H](O)[C@H](C)[C@H]2Oc3cccc(O)c3C(=O)[C@H]21`, the result in assay [1], in assay [2], in assay [3] and in assay [4] was inactive.
For `COC1=CC(=O)c2c(O)cc(OC)c3c2[C@]1(O)COC3=O` [PREUSSOCHROMONE C], the IC50 is 5.75 µM in assay [5], 41.2 µM in assay [8], 30 µM in assay [6] and 15.1 µM in assay [7].
Consider `COC(=O)[C@]1(O)C(=O)[C@H](C)[C@H]2Oc3cccc(O)c3C(=O)[C@@H]21`, for which the outcome in assay [1], in assay [2], in assay [3] and in assay [4] was inactive.
For the molecule `COC(=O)[C@]1(O)[C@@H](O)[C@H](C)[C@H]2Oc3cccc(O)c3C(=O)[C@@H]21`, the outcome in assay [1], in assay [2], in assay [3] and in assay [4] was inactive.
